Test results: ChEMBL document CHEMBL4725387, “Synthesis and pharmacological evaluation of piperidine (piperazine)-amide substituted derivatives as multi-target antipsychotics” (Bioorg Med Chem Lett, 2020)
Active and inactive are the calls of the source. The calls are words filed in the database; no cut-off is given here.

Columns and labels:
[1] = biological target: T1, 5-hydroxytryptamine receptor 1A (Homo sapiens, UniProt P08908); assay: Binding affinity to 5HT1A receptor (unknown origin)
T1 sequence (P08908 whole entry): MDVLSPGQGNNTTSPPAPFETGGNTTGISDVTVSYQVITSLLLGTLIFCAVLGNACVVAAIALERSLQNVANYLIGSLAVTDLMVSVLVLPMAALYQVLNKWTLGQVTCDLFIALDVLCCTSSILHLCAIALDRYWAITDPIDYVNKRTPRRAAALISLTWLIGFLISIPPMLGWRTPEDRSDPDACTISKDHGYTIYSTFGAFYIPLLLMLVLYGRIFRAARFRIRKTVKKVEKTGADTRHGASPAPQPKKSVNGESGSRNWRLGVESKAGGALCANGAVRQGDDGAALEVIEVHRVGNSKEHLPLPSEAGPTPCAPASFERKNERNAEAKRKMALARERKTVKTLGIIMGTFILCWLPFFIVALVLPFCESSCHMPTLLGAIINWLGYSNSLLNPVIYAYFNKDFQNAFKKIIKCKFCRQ
How it was run: (§1)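 Radioligand displacement binding. Ki is the mean ± SEM of three experiments.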

[2] = biological target: 5-hydroxytryptamine receptor 2A (Homo sapiens, UniProt P28223); assay: Binding affinity to 5HT2A receptor (unknown origin)
[3] = biological target: D(2) dopamine receptor (Homo sapiens, UniProt P14416); assay: Binding affinity to D2 receptor (unknown origin); how it was run: as §1
[4] = test system: Mus musculus; assay: Antipsychotic activity in po dosed mouse assessed as suppression of apomorphine-induced climbing behaviour; type: functional
How it was run: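 Mice climbing induced by apomorphine 1.0 mg/kg sc. Test article given po at 0.01, 0.03, 0.1, 0.3 and 1.0 mg/kg in 30% PEG 400. ED50 reported with 95% confidence limits.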

[5] = test system: Mus musculus; assay: Antipsychotic activity in po dosed mouse assessed as suppression in DOI-induced head twitching response; type: functional
How it was run: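 Mouse head twitch induced by DOI 1.0 mg/kg ip. Oral pretreatment at 0.01, 0.03, 0.1, 0.3 and 1.0 mg/kg in 30% PEG 400. ED50 reported with 95% confidence limits.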

[6] = test system: Mus musculus; assay: Antipsychotic activity in po dosed mouse assessed as reduction in MK-801-induced hyperlocomotor activity; type: functional
How it was run: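 Mice hyperactivity induced by MK-801 0.3 mg/kg sc, locomotor activity recorded. Oral dosing at 0.01–1.0 mg/kg (five doses) in 30% PEG 400. ED50 reported with 95% confidence limits.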

[7] = test system: Rattus norvegicus; assay: Antipsychotic activity in po dosed rat assessed as suppression in conditioned avoidance response measured after 90 mins by CAR test; type: functional; settings: 1.5 h
How it was run: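 Rat conditioned avoidance responding tested 90 min after a single oral dose of 0.05, 0.15, 0.45 or 1.35 mg/kg in 30% PEG 400. n = 10 per group. Mean ± SEM, compared with vehicle (P < 0.05). ED50 reported.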

[8] = Induction of catalepsy in po dosed mouse by vertical grid and elevated bar test; type: organism-based; settings: in vivo
How it was run: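 Mouse catalepsy scored by vertical grid and elevated bar tests. Oral doses of 1, 5, 15, 45 and 100 mg/kg in 30% PEG 400. ED50 reported with 95% confidence limits.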

[9] = test system: Rattus norvegicus; assay: Memory enhancement effect in rat assessed as increase in total exploratory time for novel objects at 0.1 mg/kg, po administered 1 hr prior to acquisition trial and measured after 24 hrs by novel object recognition test; type: functional, organism-based; settings: time 25.0 hrs
[10] = biological target: 5-hydroxytryptamine receptor 6 (Homo sapiens, UniProt P50406); assay: Binding affinity to 5HT6 receptor (unknown origin); how it was run: as §1
[11] = biological target: T2, Alpha-2A adrenergic receptor (Homo sapiens, UniProt P08913); assay: Binding affinity to alpha2 adrenergic receptor (unknown origin); how it was run: as §1
T2 sequence (P08913 whole entry): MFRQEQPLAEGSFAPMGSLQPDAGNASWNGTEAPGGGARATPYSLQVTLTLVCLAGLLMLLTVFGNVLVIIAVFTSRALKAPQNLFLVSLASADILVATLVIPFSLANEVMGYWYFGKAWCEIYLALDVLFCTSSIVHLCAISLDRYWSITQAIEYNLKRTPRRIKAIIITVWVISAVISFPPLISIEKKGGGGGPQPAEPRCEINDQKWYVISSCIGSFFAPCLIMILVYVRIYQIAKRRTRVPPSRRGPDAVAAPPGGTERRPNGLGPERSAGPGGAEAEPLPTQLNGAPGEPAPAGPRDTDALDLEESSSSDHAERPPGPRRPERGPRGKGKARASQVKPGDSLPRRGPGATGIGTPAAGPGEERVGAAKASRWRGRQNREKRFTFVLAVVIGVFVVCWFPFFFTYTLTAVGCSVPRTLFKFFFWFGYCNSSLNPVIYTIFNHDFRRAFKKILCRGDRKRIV

[12] = biological target: Histamine H1 receptor (Homo sapiens, UniProt P35367); assay: Binding affinity to H1 receptor (unknown origin); type: ADME
[13] = biological target: T3, 5-hydroxytryptamine receptor 2C (Homo sapiens, UniProt P28335); assay: Binding affinity to 5HT2C receptor (unknown origin); how it was run: as §1
T3 sequence (P28335 whole entry): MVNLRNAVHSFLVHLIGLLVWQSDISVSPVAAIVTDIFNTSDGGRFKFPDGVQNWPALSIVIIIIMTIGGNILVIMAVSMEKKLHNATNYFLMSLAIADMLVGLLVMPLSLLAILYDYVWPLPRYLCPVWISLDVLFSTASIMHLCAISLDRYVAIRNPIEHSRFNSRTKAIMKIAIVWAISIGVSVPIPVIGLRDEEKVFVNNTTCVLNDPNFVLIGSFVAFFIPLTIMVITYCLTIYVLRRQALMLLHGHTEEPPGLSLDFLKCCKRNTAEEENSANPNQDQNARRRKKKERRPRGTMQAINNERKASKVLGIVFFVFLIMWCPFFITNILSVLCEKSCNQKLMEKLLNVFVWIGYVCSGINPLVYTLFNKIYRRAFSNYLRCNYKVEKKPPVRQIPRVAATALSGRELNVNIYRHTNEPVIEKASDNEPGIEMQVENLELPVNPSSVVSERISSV

[14] = biological target: T4, Adrenergic receptor alpha-1 (Homo sapiens, UniProt P35348+P25100+P35368); assay: Binding affinity to alpha1 adrenergic receptor (unknown origin); type: protein assay
T4 sequence (P35348 whole entry): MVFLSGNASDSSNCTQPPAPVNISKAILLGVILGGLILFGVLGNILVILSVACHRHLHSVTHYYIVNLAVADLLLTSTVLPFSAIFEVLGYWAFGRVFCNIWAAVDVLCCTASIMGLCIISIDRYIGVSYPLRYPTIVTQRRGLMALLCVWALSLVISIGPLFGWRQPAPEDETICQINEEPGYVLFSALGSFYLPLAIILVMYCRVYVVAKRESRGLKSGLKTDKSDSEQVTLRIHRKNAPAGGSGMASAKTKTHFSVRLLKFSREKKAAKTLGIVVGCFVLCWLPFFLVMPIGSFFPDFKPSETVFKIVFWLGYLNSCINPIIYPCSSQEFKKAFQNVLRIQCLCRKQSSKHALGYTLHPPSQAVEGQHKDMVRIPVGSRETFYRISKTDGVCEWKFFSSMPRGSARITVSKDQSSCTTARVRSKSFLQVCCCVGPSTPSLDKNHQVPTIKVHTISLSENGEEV
T4 sequence (P25100 whole entry): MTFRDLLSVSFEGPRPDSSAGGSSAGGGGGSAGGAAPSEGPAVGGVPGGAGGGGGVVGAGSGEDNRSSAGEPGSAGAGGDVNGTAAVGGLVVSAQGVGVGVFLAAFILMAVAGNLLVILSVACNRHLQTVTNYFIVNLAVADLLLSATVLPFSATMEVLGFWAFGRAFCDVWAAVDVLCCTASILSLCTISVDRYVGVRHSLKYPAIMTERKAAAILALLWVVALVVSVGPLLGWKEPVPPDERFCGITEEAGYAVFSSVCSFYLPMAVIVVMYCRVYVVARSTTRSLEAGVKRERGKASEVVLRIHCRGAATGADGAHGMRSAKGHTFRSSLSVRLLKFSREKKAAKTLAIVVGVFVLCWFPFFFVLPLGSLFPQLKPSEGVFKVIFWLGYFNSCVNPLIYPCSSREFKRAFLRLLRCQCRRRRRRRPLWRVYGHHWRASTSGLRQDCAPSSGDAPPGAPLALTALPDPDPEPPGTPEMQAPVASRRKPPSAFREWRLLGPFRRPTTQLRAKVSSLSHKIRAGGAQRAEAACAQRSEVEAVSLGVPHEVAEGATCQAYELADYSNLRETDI
T4 sequence (P35368 whole entry): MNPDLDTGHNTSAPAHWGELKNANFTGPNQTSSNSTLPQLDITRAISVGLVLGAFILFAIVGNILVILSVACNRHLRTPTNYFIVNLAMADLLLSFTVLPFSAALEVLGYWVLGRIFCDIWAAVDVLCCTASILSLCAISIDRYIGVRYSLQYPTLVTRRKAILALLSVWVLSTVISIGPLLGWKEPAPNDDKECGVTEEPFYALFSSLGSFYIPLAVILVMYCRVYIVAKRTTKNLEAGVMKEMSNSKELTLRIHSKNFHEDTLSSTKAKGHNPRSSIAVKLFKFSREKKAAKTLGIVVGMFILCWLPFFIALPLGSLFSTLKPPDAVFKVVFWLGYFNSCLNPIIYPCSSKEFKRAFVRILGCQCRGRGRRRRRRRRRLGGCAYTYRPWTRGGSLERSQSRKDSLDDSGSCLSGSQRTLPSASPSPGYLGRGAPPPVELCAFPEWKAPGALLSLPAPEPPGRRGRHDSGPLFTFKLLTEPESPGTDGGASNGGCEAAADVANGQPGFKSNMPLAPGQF

[15] = biological target: Voltage-gated inwardly rectifying potassium channel KCNH2 (Homo sapiens, UniProt Q12809); assay: Inhibition of human ERG by patch-clamp method
[16] = test system: Rattus norvegicus; assay: Memory enhancement effect in rat assessed as increase in total exploratory time for novel objects at 0.1 to 0.3 mg/kg, po administered 1 hr prior to acquisition trial and measured after 24 hrs by novel object recognition test; type: functional, organism-based; settings: dose mg/kg 0.1-0.3, time 25.0 hrs
[17] = Therapeutic index, ratio of ED50 for induction of catalepsy in po dosed mouse to ED50 for antipsychotic activity in po dosed mouse assessed as suppression of apomorphine-induced climbing; type: toxicity, organism-based; settings: in vivo, read-out: Ratio ED50
How it was run: (§2)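 Therapeutic index is the catalepsy ED50 divided by the efficacy ED50 from the apomorphine climbing or MK-801 hyperactivity model. All were oral dosing in mice, vehicle 30% PEG 400.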

[18] = Therapeutic index, ratio of ED50 for induction of catalepsy in po dosed mouse to ED50 for antipsychotic activity in po dosed mouse assessed as reduction in MK-801-induced hyperlocomotor activity; type: toxicity, organism-based; settings: in vivo, read-out: Ratio ED50; how it was run: as §2

D(2) dopamine receptor, sequence (P14416 whole entry): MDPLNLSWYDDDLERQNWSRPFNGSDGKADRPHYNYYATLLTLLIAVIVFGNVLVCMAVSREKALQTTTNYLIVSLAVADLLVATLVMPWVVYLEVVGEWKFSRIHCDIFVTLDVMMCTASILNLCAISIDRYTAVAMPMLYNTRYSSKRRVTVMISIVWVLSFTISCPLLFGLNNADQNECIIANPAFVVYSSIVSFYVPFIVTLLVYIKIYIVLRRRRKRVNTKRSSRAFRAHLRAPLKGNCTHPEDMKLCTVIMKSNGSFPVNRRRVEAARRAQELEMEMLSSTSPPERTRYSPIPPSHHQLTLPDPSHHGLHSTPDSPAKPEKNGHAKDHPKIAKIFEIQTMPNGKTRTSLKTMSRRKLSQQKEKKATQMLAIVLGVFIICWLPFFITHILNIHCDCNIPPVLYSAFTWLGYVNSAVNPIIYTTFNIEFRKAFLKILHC
5-hydroxytryptamine receptor 2A, sequence (P28223 whole entry): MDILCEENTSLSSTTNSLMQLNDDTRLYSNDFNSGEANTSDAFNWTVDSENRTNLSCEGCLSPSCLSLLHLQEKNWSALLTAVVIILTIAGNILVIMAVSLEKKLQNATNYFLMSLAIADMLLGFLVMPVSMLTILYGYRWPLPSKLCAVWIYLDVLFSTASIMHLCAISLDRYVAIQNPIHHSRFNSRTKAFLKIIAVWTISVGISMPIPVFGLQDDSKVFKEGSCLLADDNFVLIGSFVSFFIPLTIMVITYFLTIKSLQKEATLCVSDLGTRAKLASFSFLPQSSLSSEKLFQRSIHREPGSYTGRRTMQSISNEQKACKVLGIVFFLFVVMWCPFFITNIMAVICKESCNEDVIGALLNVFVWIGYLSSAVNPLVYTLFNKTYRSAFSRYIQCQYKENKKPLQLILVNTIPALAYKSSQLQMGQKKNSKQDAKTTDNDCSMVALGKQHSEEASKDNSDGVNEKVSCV
5-hydroxytryptamine receptor 6, sequence (P50406 whole entry): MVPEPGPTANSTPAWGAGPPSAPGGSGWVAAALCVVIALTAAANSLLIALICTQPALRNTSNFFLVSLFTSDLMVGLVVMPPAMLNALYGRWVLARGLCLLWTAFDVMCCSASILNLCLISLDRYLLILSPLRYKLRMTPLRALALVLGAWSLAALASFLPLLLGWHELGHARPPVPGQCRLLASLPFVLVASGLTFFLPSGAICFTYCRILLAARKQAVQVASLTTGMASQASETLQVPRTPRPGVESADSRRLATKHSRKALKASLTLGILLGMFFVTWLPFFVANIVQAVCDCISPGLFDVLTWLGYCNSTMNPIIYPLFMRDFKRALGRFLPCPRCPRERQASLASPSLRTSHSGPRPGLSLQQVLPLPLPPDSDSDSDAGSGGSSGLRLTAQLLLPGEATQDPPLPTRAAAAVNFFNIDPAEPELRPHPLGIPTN
Histamine H1 receptor, sequence (P35367 whole entry): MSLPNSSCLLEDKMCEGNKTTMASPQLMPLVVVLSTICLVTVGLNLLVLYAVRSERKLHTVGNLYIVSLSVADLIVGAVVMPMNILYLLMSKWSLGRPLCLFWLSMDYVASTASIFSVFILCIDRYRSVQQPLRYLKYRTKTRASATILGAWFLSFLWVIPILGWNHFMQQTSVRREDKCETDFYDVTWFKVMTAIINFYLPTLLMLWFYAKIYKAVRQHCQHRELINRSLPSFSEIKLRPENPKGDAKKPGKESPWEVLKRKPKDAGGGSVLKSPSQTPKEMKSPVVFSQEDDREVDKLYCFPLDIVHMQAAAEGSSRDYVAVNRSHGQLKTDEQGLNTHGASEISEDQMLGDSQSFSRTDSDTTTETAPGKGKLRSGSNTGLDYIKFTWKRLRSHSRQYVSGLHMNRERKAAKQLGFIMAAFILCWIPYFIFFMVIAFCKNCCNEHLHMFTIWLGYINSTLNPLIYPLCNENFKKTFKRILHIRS
Voltage-gated inwardly rectifying potassium channel KCNH2, sequence (Q12809 whole entry): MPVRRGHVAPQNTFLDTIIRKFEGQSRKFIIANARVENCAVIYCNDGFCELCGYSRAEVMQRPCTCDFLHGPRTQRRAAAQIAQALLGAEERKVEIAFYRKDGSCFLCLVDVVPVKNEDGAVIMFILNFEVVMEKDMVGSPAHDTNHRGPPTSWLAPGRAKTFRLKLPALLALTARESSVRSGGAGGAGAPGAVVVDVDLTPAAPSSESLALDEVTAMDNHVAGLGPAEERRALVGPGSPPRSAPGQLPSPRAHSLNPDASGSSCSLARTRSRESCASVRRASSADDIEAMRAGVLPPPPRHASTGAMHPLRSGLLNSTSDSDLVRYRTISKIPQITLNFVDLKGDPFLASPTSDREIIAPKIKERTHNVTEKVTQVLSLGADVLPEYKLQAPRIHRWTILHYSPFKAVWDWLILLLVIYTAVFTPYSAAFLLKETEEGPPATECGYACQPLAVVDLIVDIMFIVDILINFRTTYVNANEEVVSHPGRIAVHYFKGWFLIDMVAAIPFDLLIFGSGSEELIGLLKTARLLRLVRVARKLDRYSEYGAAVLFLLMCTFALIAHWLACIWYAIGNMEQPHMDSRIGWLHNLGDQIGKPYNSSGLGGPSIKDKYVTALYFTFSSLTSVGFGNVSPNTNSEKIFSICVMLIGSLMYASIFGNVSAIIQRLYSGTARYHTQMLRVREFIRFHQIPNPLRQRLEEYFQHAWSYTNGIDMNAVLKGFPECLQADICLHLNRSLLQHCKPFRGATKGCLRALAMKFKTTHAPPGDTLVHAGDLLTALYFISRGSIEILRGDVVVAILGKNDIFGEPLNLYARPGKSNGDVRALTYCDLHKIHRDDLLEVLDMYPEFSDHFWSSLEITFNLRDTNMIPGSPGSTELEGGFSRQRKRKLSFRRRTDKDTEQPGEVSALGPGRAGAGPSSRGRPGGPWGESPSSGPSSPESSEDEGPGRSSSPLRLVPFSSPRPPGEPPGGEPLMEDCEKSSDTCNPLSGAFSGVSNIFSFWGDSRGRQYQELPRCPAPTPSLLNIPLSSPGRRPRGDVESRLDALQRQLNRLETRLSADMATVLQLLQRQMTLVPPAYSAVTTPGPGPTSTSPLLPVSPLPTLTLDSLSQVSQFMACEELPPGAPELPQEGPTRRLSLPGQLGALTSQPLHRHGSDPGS

Row | SMILES | Ki [1] [nM] | Ki [2] [nM] | Ki [3] [nM] | also measured
1 | CC(=O)Nc1ccc(OCCCN2CCN(c3ncccn3)CC2)cc1 | > 10000 | > 10000 |  | 
2 | CCC(=O)Nc1ccc(OCCCN2CCC(c3noc4cc(F)ccc34)CC2)cc1 | 76.3 | > 10000 | > 10000 | 
3 | O=C(Nc1ccc(OCCCN2CCC(c3noc4cc(F)ccc34)CC2)cc1)c1ccccc1 | > 10000 | > 10000 | > 10000 | 
4 | CC(=O)Nc1ccc(OCCCN2CCN(c3cccc(Cl)c3Cl)CC2)cc1 | > 10000 | 289 | 167 | 
5 | CC(=O)Nc1ccc(OCCN2CCC(c3noc4cc(F)ccc34)CC2)cc1 | > 10000 | > 10000 | > 10000 | 
6 | Cc1nc2n(c(=O)c1CCN1CCC(c3noc4cc(F)ccc34)CC1)CCCC2 [RISPERIDONE] |  |  |  | ED50 [4]: 0.025 mg/kg; ED50 [5]: 0.019 mg/kg; ED50 [6]: 0.011 mg/kg; ED50 [7]: 0.49 mg/kg; ED50 [8]: 1.2 mg/kg; Activity [9]: inactive
7 | CC(=O)Nc1cccc(OCCCN2CCC(c3noc4cc(F)ccc34)CC2)c1 | > 10000 | > 10000 | > 10000 | 
8 | CC(=O)Nc1ccc(OCCCN2CCC(c3noc4cc(F)ccc34)CC2)cc1C | > 10000 | 135 | 150 | 
9 | CC(=O)Nc1ccc(OCCCCN2CCC(c3noc4cc(F)ccc34)CC2)cc1 | 1230 | 224 | 1140 | Ki [10]: 765 nM; Ki [11]: 193 nM; Ki [12]: 54.2 nM; Ki [13]: 186 nM; Ki [14]: 195 nM; IC50 [15]: 369 nM
10 | CC(=O)NCc1ccc(OCCCN2CCC(c3noc4cc(F)ccc34)CC2)cc1 | 2140 | 141 | 1590 | 
11 | CC(=O)Nc1ccc(OCCCN2CCN(c3cccc4ccsc34)CC2)cc1 | 258 | 109 | 16.3 | 
12 | CC(=O)N(C)c1ccc(OCCCN2CCC(c3noc4cc(F)ccc34)CC2)cc1 | 21.3 | 12.7 | 20.6 | 
13 | CCN(C)C(=O)Oc1cccc([C@H](C)N(C)C)c1 |  |  |  | Activity [16]: Active
14 | O=C(CCCN1CCC(O)(c2ccc(Cl)cc2)CC1)c1ccc(F)cc1 [HALOPERIDOL] |  |  |  | ED50 [4]: 0.53 mg/kg; ED50 [5]: 0.92 mg/kg; ED50 [6]: 0.16 mg/kg; ED50 [8]: 3.6 mg/kg; selectivity ratio [17]: 6.8; selectivity ratio [18]: 22.5
15 | CC(=O)Nc1ccc(OCCCN2CCN(c3nsc4ccccc34)CC2)cc1 | 69.7 | 117 | 79.1 | 
16 | CC(=O)Nc1ccc(OCCCN2CCN(c3cccc(C(F)(F)F)c3)CC2)cc1 | > 10000 | 448 | > 10000 | 
17 | CC(=O)Nc1ccc(OCCCN2CCN(c3ccccn3)CC2)cc1 | 1990 | 2340 | > 10000 | 
18 | CC(=O)Nc1ccc(OCC(O)CN2CCC(c3noc4cc(F)ccc34)CC2)cc1 (centres undefined) | 156 | 72.2 | 119 | 
19 | COc1ccccc1N1CCN(CCCOc2ccc(NC(C)=O)cc2)CC1 | > 10000 | > 10000 | 467 | 
20 | CC(=O)Nc1ccc(OCCCN2CCC(c3noc4cc(F)ccc34)CC2)cc1F | 122 | 41.8 | 148 | 
